In the array DNA melting data of Ke et al. (doi:10.1101/2024.01.08.574731):

Assays:
[1] = melting temperature; fluorescence melt of hairpins on a sequencing array, two-state fit, raised by 9.35 °C to match UV melts; conditions: sodium 0.088 M
Method in brief: (§1)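 Bootstrapped two-state fits yielded melting temperature and folding enthalpy for library hairpins. Cy3 fluorescence, with annealed Cy3 and quencher oligos, was imaged on a sequenced MiSeq flow cell in 50 mM Na-HEPES pH 8.0, 25 mM NaCl in 2.5 °C steps up to 60 °C, and normalised to pre-quench Cy3 and to control constructs. Four replicates were combined by inverse variance, and fitted temperatures were raised by 9.35 °C to match UV melts.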

[2] = folding enthalpy; higher = less favourable; fluorescence melt of hairpins on a sequencing array, two-state fit; conditions: sodium 0.088 M
Method in brief: as §1

Sequence | Tm [1] | folding enthalpy [2]
GGTCGAGGAAACTCAACC (((.(((....))).))) | 37 °C | -29.5 kcal/mol
GATCATTACATGATC ((((((...)))))) | 50.2 °C | -33.8 kcal/mol
GCACACCGAAAGGTATGC (((.(((....))).))) | 50.8 °C | -32.8 kcal/mol
GCTAGCGAAAGCTAAAGC ((((((....)))..))) | 46 °C | -19.1 kcal/mol
GTCTGAGGAAACTCAGAC (((((((....))))))) | 63.8 °C | -45.5 kcal/mol
GCGTGCTCGAAAGAGCGC (((..(((....)))))) | 51.5 °C | -10.2 kcal/mol
GGGACTGGAAACAGTCCC (((((((....))))))) | 69 °C | -37.8 kcal/mol
GATTTGACGAAAGTCATC (((..(((....)))))) | 27.3 °C | -8.24 kcal/mol
CGATCGGAAACGAAATCG ((((((....)))..))) | 33.9 °C | -22.2 kcal/mol
CGCACCCGGAAACGGGCG (((..(((....)))))) | 46.1 °C | -12 kcal/mol
GATCTCAATAGAGATC ((((((....)))))) | 53.3 °C | -38.5 kcal/mol
GGGTGCGAAAGCAGACCC ((((((....)))..))) | 54.7 °C | -20.4 kcal/mol
GATCAGGTAGCTGATC ((((((....)))))) | 53.4 °C | -39.7 kcal/mol
GAGAACGAAAGTTCCTC ((((((....))).))) | 42.7 °C | -14.2 kcal/mol
AACATGAAAATGTT (((((....))))) | 33.6 °C | -14.7 kcal/mol
GATCATGGGTATGATC ((((((....)))))) | 46.7 °C | -34.6 kcal/mol
GTACACGGAAACGTGTGC (.(((((....))))).) | 56.2 °C | -27.1 kcal/mol
GATCCTCTTGAGGATC ((((((....)))))) | 61.3 °C | -41 kcal/mol
GAGGGCGAAAGCCTCCTC ((((((....)))..))) | 40.5 °C | -9.66 kcal/mol
GACTTGCGAAAGCAGGTC (((.(((....))).))) | 60 °C | -34.6 kcal/mol
GAGACAGAAATGTCTC ((((((....)))))) | 52.5 °C | -34.4 kcal/mol
GACAACCGAAAGGTCGTC (((.(((....))).))) | 49.5 °C | -38.6 kcal/mol
GAGCCACGAAAGTGACTC (((.(((....))).))) | 54.5 °C | -45.2 kcal/mol

Sequence | Tm [1] | folding enthalpy [2]
GATCCATATCTGGATC ((((((....)))))) | 49.7 °C | -35.5 kcal/mol
GGTCCCCGAAAGGGACC (((.(((....)))))) | 68.4 °C | -30.6 kcal/mol
GCGGCTTCGAAAGAACGC (((..(((....)))))) | 44.6 °C | -21.4 kcal/mol
GGGAGCGAAAGCTTGCCC ((((((....)))..))) | 39.4 °C | -12.2 kcal/mol
GGATATGGAAACATACCC ((.((((....)))).)) | 33.2 °C | -25.3 kcal/mol
GTTGGTGGAAACGTCAAC ((((..(....)..)))) | 33.5 °C | -16.1 kcal/mol
GGTAGCGAAAGCTCCACC ((((((....)))..))) | 38.8 °C | -13.2 kcal/mol
GCCGGCGAAAGCCAAGGC ((((((....)))..))) | 65.3 °C | -22.8 kcal/mol
GAGGTTGGAAACAGTCTC (((..((....))..))) | 25.6 °C | -10.1 kcal/mol
GTATAAACGAAAGTTTAC (((..(((....)))))) | 29.4 °C | -11.8 kcal/mol
GCAGAGAAATCTGC (((((....))))) | 50.6 °C | -23.1 kcal/mol
GGAGCCGAAAGGCCTTCC ((((((....)))..))) | 46.2 °C | -15.4 kcal/mol
GGTTGCGAAAGCACCACC ((((((....)))..))) | 45.1 °C | -11.6 kcal/mol
CGCGGAAGCCTCCGCG ((((((....)))))) | 68.6 °C | -31.3 kcal/mol
GTCGCAGGAAACCGCAAC ((.((.(....).)).)) | 25.8 °C | -12.8 kcal/mol
GCAATGCGAAAGCTATGC (((..((....))..))) | 50.6 °C | -20.4 kcal/mol
GCCAAGCGAAAGCTTCGC ((.((((....)))).)) | 50.4 °C | -16.8 kcal/mol
GGATATGGAAACATATCC (((((((....))))))) | 54.7 °C | -47 kcal/mol
CGTCCGCGGAAACGCACG (((..(((....)))))) | 33.5 °C | -12 kcal/mol
GCTAGGCGAAAGCATGGC ((.(.((....)).).)) | 50.1 °C | -20.7 kcal/mol
GTTTGCGAAAGCAAAAC ((((((....))).))) | 52.6 °C | -17.4 kcal/mol
GATCACAAAGGTGATC ((((((....)))))) | 53.6 °C | -32.8 kcal/mol
GATCCGAACGCGGATC ((((((....)))))) | 55.1 °C | -39.6 kcal/mol
